{"source": "paper PMC7041979", "about": "(The Journal of Veterinary Medical Science, 2019)", "key": {"[1]": {"assay_type": "in vitro ADME, rat", "conditions": "for detection of ZON metabolite in mucosal and serosal buffers: LC-MS/MS", "how_it_was_run": "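Everted 10 cm segments from male, nonpregnant female and gestation day 18–19 pregnant Sprague-Dawley rats: three small-intestine parts plus distal colon. Krebs Ringer bicarbonate, pH 7.4, 95% O₂/5% CO₂, 37°C. Mucosal 25 ml; serosal 25 ml circulated at 5 ml/min. Test compound 10 µM mucosal; both sides sampled 0–60 min. Negative-ESI LC-MS/MS against bile-derived glucuronide standards; mean ± S.D., six experiments.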"}, "[2]": {"conditions": "after oral exposure, estimated; cited from earlier work"}, "cell viability": {"system": "cell viability", "conditions": "10 µM, in vitro; cited from earlier work"}, "estrogenic activity": {"system": "estrogenic activity", "conditions": "cited from earlier work"}, "[3]": {"conditions": "ZON 10 µM, 60 min, female colon"}, "[4]": {"conditions": "ZON 10 µM, 60 min, female proximal intestine"}, "[5]": {"conditions": "ZON 10 µM, 60 min, pregnant female proximal intestine"}}, "data": [{"compound": "C[C@H]1CCCC(=O)CCCCCc2cc(O)cc(O)c2C(=O)O1", "note": "[ZAN, Zearalanone]", "values": [{"measurement": "detection of ZON metabolite in mucosal and serosal buffers", "setting": "[1]; ZON 10 µM, 60 min", "result": "too low to quantify"}]}, {"compound": "C[C@H]1CCCC(=O)CCC/C=C/c2cc(O)cc(O)c2C(=O)O1", "note": "[ZON, Zearalenone]", "values": [{"measurement": "rate of disappearance of ZON from the mucosal compartment", "setting": "[1]; ZON 10 µM in mucosal buffer, all segments", "result": "100 to 200", "unit": "nmol/h"}, {"measurement": "amount of ZON transported from the mucosal side to the serosal side", "setting": "[1]; ZON 10 µM, 60 min incubation, distal colon (highest)", "result": "approximately 2 nmol"}, {"measurement": "recovery at 60 min, 10 µM", "setting": "[1]; both, rat, pH 7.4", "result": "> 80", "unit": "%"}, {"measurement": "ZON uptake", "setting": "[2]", "result": "80–85%"}, {"measurement": "effect on cell viability", "setting": "cell viability", "result": "not to affect cell viability"}]}, {"compound": "CC1CCCC(=O)CCCC=Cc2cc(OC3OC(C(=O)O)C(O)C(O)C3O)cc(OC3OC(C(=O)O)C(O)C(O)C3O)c2C(=O)O1", "note": "(stereo not drawn) [zearalenone diglucuronide, Zearalenone diglucuronide]", "values": [{"measurement": "detection of ZON metabolite in mucosal and serosal buffers", "setting": "[1]; ZON 10 µM, 60 min", "result": "too low to quantify"}]}, {"compound": "C[C@H]1CCC[C@H](O)CCC/C=C/c2cc(O)cc(O)c2C(=O)O1", "note": "[α-ZOL, α-Zearalenol]", "values": [{"measurement": "α-ZOL transport to the mucosal side relative to transport to the serosal side", "setting": "[1]; ZON 10 µM, 60 min", "result": "approximately 6 times"}, {"measurement": "α-ZOL mucosal excretion", "setting": "[1]; ZON 10 µM, 60 min, at most, over all segments", "result": "≤ 0.3", "unit": "nmol"}, {"measurement": "α-ZOL transport to the serosal side, maximum", "setting": "[1]; ZON 10 µM, 60 min, colon", "result": "approximately 0.05 nmol"}, {"measurement": "estrogenic activity relative to ZON", "setting": "estrogenic activity", "result": "three times more potent"}]}, {"compound": "C[C@H]1CCC[C@@H](O)CCC/C=C/c2cc(O[C@@H]3O[C@H](C(=O)O)[C@@H](O)[C@H](O)[C@H]3O)cc(O)c2C(=O)O1", "note": "[α-ZOL-GA, α-Zearalenol glucuronide]", "values": [{"measurement": "α-ZOL-GA mucosal excretion, minimum", "setting": "[1]; [3]", "result": 20.09, "unit": "nmol"}, {"measurement": "α-ZOL-GA serosal transport, minimum", "setting": "[1]; [4]", "result": 2.84, "unit": "nmol"}, {"measurement": "α-ZOL-GA serosal transport, maximum", "setting": "[1]; ZON 10 µM, 60 min, pregnant female colon", "result": 36.15, "unit": "nmol"}, {"measurement": "α-ZOL-GA mucosal excretion, maximum", "setting": "[1]; [5]", "result": 60.02, "unit": "nmol"}]}, {"compound": "C[C@H]1CCC[C@H](O)CCC/C=C/c2cc(O[C@@H]3O[C@H](C(=O)O)[C@@H](O)[C@H](O)[C@H]3O)cc(O)c2C(=O)O1", "note": "[β-ZOL-GA, β-Zearalenol glucuronide]", "values": [{"measurement": "detection of ZON metabolite in mucosal and serosal buffers", "setting": "[1]; ZON 10 µM, 60 min", "result": "too low to quantify"}]}, {"compound": "Zearalenone glucuronide [ZON-GA]", "values": [{"measurement": "ZON-GA mucosal excretion, minimum", "setting": "[1]; [3]", "result": 22.55, "unit": "nmol"}, {"measurement": "ZON-GA serosal transport, maximum", "setting": "[1]; [3]", "result": 49.94, "unit": "nmol"}, {"measurement": "ZON-GA serosal transport, minimum", "setting": "[1]; [4]", "result": 1.64, "unit": "nmol"}, {"measurement": "ZON-GA mucosal excretion, maximum", "setting": "[1]; [5]", "result": 85.39, "unit": "nmol"}]}, {"compound": "β-Zearalenol [β-ZOL]", "values": [{"measurement": "detection of ZON metabolite in mucosal and serosal buffers", "setting": "[1]; ZON 10 µM, 60 min", "result": "too low to quantify"}]}]}
